# Screens as filed in PubChem.
# In the library only some 4.5% were active in any assay of this set; here they are far more common.
# OX1R antag-1: OX1R (human) antagonism; hit rate 1.8% among 330,000; OX1R-expressing cells, FRET antagonist read-out; AID 485270; inhibition, % at 6.6 µM; O43613; in the data active = inhibition mostly above about 38%, no sharp cut-off; inactive = mostly below about 40%;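 also: 0% = agonist challenge alone and 100% = reference antagonist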
# OX1R antag-2: antagonists of human orexin 1 receptor | AID 434989 | CHO/OX1R cells, Fluo-8 calcium fluorescence, orexin A | O43613 | inhibition, % at 5 µM | hit rate 0.43% among 330,000;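 active = inhibition above its plate's threshold, mean inhibition of all tested compounds on the plate plus 3 SD, cut at about 37% in these data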;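 also: 0% = orexin A challenge wells and 100% = SB-334867-A antagonist wells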
# TAAR1 ag: human TAAR1 agonism. Q96RJ0. CHO RD-HGA16 TAAR1, Fluo-8 calcium fluorescence; vehicle wells 0%, saturating PEA agonist 100%. activation, % at 3 µM. hit rate 0.99% among 360,000;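 active = activation above the mean activation of all test compounds in the run plus 3 SD, cut at about 38% in these data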
# Target sequence (Q96RJ0 whole entry, looked up): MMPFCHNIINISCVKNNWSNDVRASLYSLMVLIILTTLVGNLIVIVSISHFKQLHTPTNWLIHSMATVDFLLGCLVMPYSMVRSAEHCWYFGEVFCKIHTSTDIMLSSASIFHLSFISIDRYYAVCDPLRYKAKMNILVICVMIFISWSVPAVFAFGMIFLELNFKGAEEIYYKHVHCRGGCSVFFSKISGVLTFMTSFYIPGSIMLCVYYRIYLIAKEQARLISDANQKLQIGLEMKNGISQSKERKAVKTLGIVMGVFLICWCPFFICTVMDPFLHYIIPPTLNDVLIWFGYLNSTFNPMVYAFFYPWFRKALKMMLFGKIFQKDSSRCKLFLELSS
#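 Test system: RD-HGA16 (CHO) cells co-expressing Gα16 and hTAAR1 / Benchmarks: DMSO vehicle as 0%, PEA at EC100 as 100% / Repeats: no replicates (n 1) / Measure: % activation from peak over basal fluorescence ratio, DMSO-to-PEA scaled / Timing: 17-24 h plating, Fluo-8 75 min 37 °C, 30 min RT / Technique: kinetic Fluo-8 calcium fluorescence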
# CHO parental Ca: counter-screen for OX1R antagonists: effect in parental CHO cells | parental CHO-K1, ATP-induced calcium, Fluo-8 fluorescence | inhibition, % at 5.6 µM | hit rate 0.63% among 330,000;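 active = inhibition above that plate's mean sample inhibition plus 3 SD, cut at about 26% in these data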;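 also: 0% = ATP-challenged DMSO wells and 100% = DMSO wells without ATP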
#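 Material: Parental CHO cells | Reagent: ATP | Compound dosing: Single nominal dose of 5.6 µM per compound | Detection: Intracellular calcium via Fluo-8 no-wash fluorescent dye | Read-out: % inhibition of ATP-induced calcium mobilization | Benchmarks: Low control ATP plus DMSO, high control DMSO only | Replicates: Singlicate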
# GPR7 antagonist: antagonists of human GPR7 (neuropeptides B/W receptor 1) | P48145 | GPR7-expressing cells, fluorescence antagonist assay | inhibition, % at 4.4 µM | hit rate 1.1% among 290,000 | AID 1861; in the data active = inhibition above about 16%, passing the limit was not always enough;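 also: cells stimulated with the agonist NPW; 0% = agonist with vehicle and 100% = vehicle without agonist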
# Target sequence (P48145 whole entry, looked up): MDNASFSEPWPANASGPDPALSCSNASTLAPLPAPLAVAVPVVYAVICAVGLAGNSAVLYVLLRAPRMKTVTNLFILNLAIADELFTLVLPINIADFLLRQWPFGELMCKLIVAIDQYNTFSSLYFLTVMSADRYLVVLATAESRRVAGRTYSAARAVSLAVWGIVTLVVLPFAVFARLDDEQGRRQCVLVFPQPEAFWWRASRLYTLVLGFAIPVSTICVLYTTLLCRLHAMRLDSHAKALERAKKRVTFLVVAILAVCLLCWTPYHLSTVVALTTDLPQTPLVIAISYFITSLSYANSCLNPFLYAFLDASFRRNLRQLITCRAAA
# TAAR1 antag: human TAAR1 antagonism; CHO RD-HGA16 TAAR1, Fluo-8 calcium fluorescence, antagonist; inhibition, % at 3 µM; hit rate 1.5% among 360,000; AID 624466;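 active = inhibition above a per-plate cutoff, the mean inhibition of test compounds on that plate plus 3 SD, cut at about 49% in these data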;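 also: 0% = DMSO plus EC80 beta-PEA response and 100% = DMSO alone without agonist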
#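 Test system: CHO RD-HGA16 cells bearing hTAAR1 | Reagent: β-PEA, EC80 | Compound dosing: 3 µM, single point | Schedule: Dye loading 75 min at 37 °C, then 30 min room temperature | Signal: Calcium fluorescence with Fluo-8 | Evaluation: Percent inhibition of PEA-evoked calcium signal, max/basal emission ratio | Control set: DMSO-only wells and EC80 β-PEA-stimulated wells | Repeats: Singlicate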
# * = called active by the depositor; . = not tested or not shown.
SMILES,OX1R antag-1,OX1R antag-2,TAAR1 ag,CHO parental Ca,GPR7 antagonist,TAAR1 antag
c1ccc(N2CCN(c3nc4ccccc4n4cnnc34)CC2)cc1,17,-34,-3,-15,-15,7
Cc1cccc(NC(=O)Oc2ccc(Cl)c3cccnc23)c1,.,.,11,.,.,18
C[C@H]1CN([C@@H](C)CO)C(=O)CCCn2nncc2CO[C@H]1CN(C)S(=O)(=O)c1ccccc1,.,.,3,.,.,-15
CCC(=O)N1CCc2cc(S(=O)(=O)N3CCN(c4cc(Cl)ccc4C)CC3)ccc21,0,-15,8,-18,-1,-15
COc1cccc(NC(=S)NC2CC(C)CC(C)(C)C2)c1 (centres undefined),.,.,1,.,.,-17
O=C(NCc1ccc(F)cc1)c1cnn2ccccc12,5,-7,2,-5,-2,-14
O=C(NCc1ccccc1)C(C1CC1)n1c(CSCCOc2ccccc2)nc2ccccc21 (centres undefined),.,.,0,.,.,11
CC(=O)Nc1ccc(S(=O)(=O)N(C)CC(=O)Nc2ccc(Br)cc2F)cc1,20,-18,5,67*,.,10
CC(=O)Oc1ccc(/C=N/NC(=O)c2ccc(N(C)S(=O)(=O)c3ccccc3)cc2)cc1,14,-7,12,2,13,55*
Cc1nn(C)c(C)c1CN(C)S(=O)(=O)c1ccc2ccccc2c1,53*,27,7,38*,14,23
Cc1c(NC(=O)c2ccc(=O)oc2)c(=O)n(-c2ccccc2)n1C,76*,-11,1,-5,-14,9
O=C(CSc1cccc[n+]1[O-])Nc1ccc([N+](=O)[O-])cc1Cl,65*,-14,-1,-6,-7,12
Cn1nnnc1SCCNCc1ccccc1F,12,-12,5,-6,4,24
COc1ccc(CCNC(=O)c2ccc(CS(=O)(=O)c3ccc(Cl)cc3)o2)cc1OC,15,6,28,8,-12,44
Nc1nc2n(n1)C(c1cccc(Cl)c1)CC(c1ccc(F)cc1)N2 (centres undefined),12,-9,11,-9,19*,3
CC(C(=O)Nc1ccccc1C(=O)N1CCOCC1)N(c1ccccc1)S(C)(=O)=O (centres undefined),13,-8,0,-11,-10,9
CCOC(=O)c1cc2c(=O)n3ccccc3nc2n(Cc2ccco2)c1=NC(=O)c1cccnc1,52*,-30,4,-18,-10,-20
O=C(CN1C(=O)/C(=C\c2ccccc2Cl)Oc2ccccc21)NCc1cccnc1,72*,-16,18,-24,-20,-20
CC(Cc1cccs1)NC(=O)Nc1ccc(Cl)c(Cl)c1 (centres undefined),49*,47*,30,63*,-5,-2
COc1ccc(N=C2C(=O)N3CCCc4cccc2c43)cc1,66*,-15,6,-11,-10,-26
CN(CCOc1ccccc1)C(=O)c1cc([N+](=O)[O-])ccc1N1CCOCC1,41,-19,3,-10,.,1
NS(=O)(=O)c1ccc(-n2nncc2-c2ccco2)cc1,29,1,3,4,-2,-16
CC(C)C(=O)Nc1ccc(NC(=S)NC(=O)c2cc3ccccc3o2)cc1,9,-12,5,-4,11,23
CCOC(=O)C1CCCN(C(=S)Nc2ccc(F)cc2)C1 (centres undefined),-6,-17,51*,-11,-2,30
Cc1ccc2cccc(NC(=S)NC(=O)c3ccn(C)n3)c2n1,65*,0,1,-42,-8,11
SMILES,OX1R antag-1,OX1R antag-2,TAAR1 ag,CHO parental Ca,GPR7 antagonist,TAAR1 antag
Cc1cccc(N2CCN(C(=O)CSCc3c(C)noc3C)CC2)c1C,30,18,.,46*,7,.
Cc1ccc(S(=O)(=O)NCc2cccnc2)cc1C,1,-3,2,12,15,-10
Cc1noc(C)c1COc1cccc(C(=O)Oc2ccc3c(c2)OCO3)c1,14,-3,-1,-12,18*,3
CC(=O)Nc1ccc(S(=O)(=O)N2CCCC2)cc1,15,-3,-1,-9,-7,-5
O=C(NCC(c1ccco1)N1CCCCC1)c1ccc(S(=O)(=O)Nc2ccccc2)cc1 (centres undefined),9,-11,15,-10,.,-16
O=[N+]([O-])CC(c1ccccc1)c1c[nH]c2ccccc12 (centres undefined),11,-5,0,-1,.,-13
C=CCN=C1NC(c2ccccc2C(F)(F)F)C(C(=O)OC)=C(C)N1Cc1ccc(C(F)(F)F)cc1 (centres undefined),.,.,3,.,.,-3
CSCCC(NS(=O)(=O)c1ccc(Cl)cc1)C(=O)OCc1cccc(Cl)c1 (centres undefined),12,-12,1,41*,-4,18
COc1cc(Nc2ccc(C(=O)O)cc2[N+](=O)[O-])cc(OC)c1,54*,-7,2,-3,-9,0
CC1(C(=O)NNC(=O)c2ccc([N+](=O)[O-])cc2)CC1(Br)Br (centres undefined),30,-15,0,3,-12,-12
Cc1ccc2nc(SCc3nc4c(cnn4-c4ccccc4)c(=O)[nH]3)[nH]c2c1,90*,80*,13,39*,6,44
O=C(NCC(c1ccco1)N1CCOCC1)c1ccc([N+](=O)[O-])cc1 (centres undefined),67*,-4,4,-9,5,-9
Cc1cccc(-n2cnc3c(c2=O)c2nc4ccccc4nc2n3Cc2ccco2)c1,69*,-7,7,-23,.,3
O=S(=O)(Nc1ccccc1)c1cccc2nsnc12,26,-7,2,7,-12,-5
OCCCc1nc2ccccc2n1CCOc1ccccc1,24,-9,3,-6,-1,-9
CC1(C(=O)NNC(=O)c2cccc([N+](=O)[O-])c2)CC1(Br)Br (centres undefined),42*,-17,-1,-23,-22,-44
N#Cc1ccccc1NC(=O)CSc1nnc(-c2ccccc2O)n1-c1ccccc1,43*,9,11,-15,-5,22
Cc1sc2ncnc(N3CCC(C(=O)NNC(=O)COc4ccccc4Cl)CC3)c2c1C,26,10,11,-5,.,43
Cc1ccc(-n2c(-c3ccccc3)c[n+]3c2CCC3)cc1,23,-6,6,-9,10,-4
O=C(Nc1ccccc1-c1ccccc1)c1ccc(Cl)c([N+](=O)[O-])c1,37,-10,2,-7,19,-19
